Data set [1] in a line: Antioxidant activity assessed as DPPH radical scavenging activity at 0.025 to 0.1 mg/ml incubated for 30 mins in dark by spectrophotometric analysis. The data set is classed as functional. On the technique in general: DPPH is a stable violet radical that fades when it is reduced.
Data set [2] can be described thus: Metal chelating activity of the compound assessed as inhibition of Fe2+-ferrozine complex formation incubated for 10 mins by spectrophotometric analysis. The data set is classed as functional.
For data set [3], the system named is Erythrocyte. In words: Hemolytic activity in human erythrocytes assessed as change in cell shape by measuring discocytes level at 0.1 mg/ml incubated for 60 mins by […]. The class given is ADME, cell-based. The conditions noted are these: 1 h.
Data set [4] can be described thus: Induction of hemolysis in human erythrocytes assessed as effect on osmotic resistance at 0.1 mg/ml incubated for 60 mins by erythrocyte osmotic fragility assay. The class given is cell-based. The following applies: 1 h. In a few lines:
(§1)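 After 60 min of compound treatment, RBC osmotic resistance was expressed as %NaCl and compared with untreated control cells (p < 0.05).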

Data set [5] concerns Erythrocyte. In words: Cytoprotection against AAPH-induced haemolysis in human erythrocytes at 0.01 to 1 mg/l pre-incubated for 20 mins before 60 mM AAPH addition for 4 hrs by spectrophotometric analysis. The class given is functional. The following applies: in the assay text read “0.025 to 0.1 mg/ml” for “0.01 to 1 mg/l”. The method, boiled down: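 Human erythrocytes (RBCs) pre-incubated 20 min with compound or the standards Trolox and BHT, then challenged with 60 mM AAPH to induce free-radical haemolysis. Data are means SD (n = 4), with significance set at p < 0.05.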

The nature of data set [6]: Hemolytic activity in human erythrocytes at 0.1 mg/ml incubated for 60 mins by spectrophotometric analysis. The data set is classed as ADME, cell-based, Erythrocyte. The conditions noted are these: read-out: Activity. The method, boiled down: (§2)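 RBCs were incubated with compound for 60 min. Haemolysis below 5% was taken as not significant.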
Data set [7] is described as follows: Antioxidant activity assessed as DPPH radical scavenging activity incubated for 30 mins in dark by spectrophotometric analysis. The data set is classed as functional.
Data set [8] in a line: Antioxidant activity assessed as DPPH radical scavenging activity at 0.1 mg/ml incubated for 30 mins in dark by spectrophotometric analysis relative to trolox. The class given is functional.
Data set [9] can be described thus: Antioxidant activity assessed as ferric ion reducing activity using Fe3+(CN-)6 incubated for 20 mins by spectrophotometric analysis. The class given is functional.
The nature of data set [10]: Antioxidant activity assessed as ferric ion reducing activity using Fe3+(CN-)6 at 0.1 mg/ml incubated for 20 mins by spectrophotometric analysis relative to trolox. The data set is classed as functional. Details: scale not given: the % may be the effect or the level left.
Data set [11] is described as follows: Antioxidant activity assessed as ferric ion reducing activity using Fe3+(CN-)6 at 0.1 mg/ml incubated for 20 mins by spectrophotometric analysis relative to BHT. The class given is functional.
Data set [12] has as its system Erythrocyte. In words: Hemolytic activity in human erythrocytes assessed as echinocytes/spherocytes formation incubated for 60 mins by microscopic analysis. The data set is classed as ADME, cell-based. The conditions noted are these: 1 h. The method, boiled down:
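RBCs were incubated with compound for 60 min, and cell morphology was then assessed by optical microscopy for echinocytes, spherocytes and RBC ghosts.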

The nature of data set [13]: Hemolytic activity in human erythrocytes at 0.025 mg/ml incubated for 60 mins by spectrophotometric analysis. The data set is classed as ADME, cell-based, Erythrocyte. The conditions noted are these: read-out: Activity. In a few lines:
as §2

A short description of data set [14]: Induction of hemolysis in human erythrocytes assessed as change in RBC shape by measuring echinocytes and spherocytes level at 0.1 mg/ml preincubated for 60 mins followed by AAPH induction measured after 4 hrs by […]. The class given is cell-based.
Data set [15] can be described thus: Hemolytic activity in human erythrocytes at 0.05 mg/ml incubated for 60 mins by spectrophotometric analysis. The data set is classed as ADME, cell-based, Erythrocyte. The conditions noted are these: read-out: Activity. In a few lines: as §2
The nature of data set [16]: Induction of hemolysis in human erythrocytes assessed as reduction in osmotic resistance at 0.1 mg/ml incubated for 60 mins by erythrocyte osmotic fragility assay relative to NaCl (reference value: 0.451%). The class given is cell-based. The following applies: 1 h. Details: scale not given: the % may be the effect or the level left. In a few lines: as §1
Data set [17] can be described thus: Antioxidant activity assessed as DPPH radical scavenging activity at 0.1 mg/ml incubated for 30 mins in dark by spectrophotometric analysis relative to BHT. The data set is classed as functional.
Data set [18] can be described thus: Antioxidant activity assessed as ferric ion reducing activity using Fe3+(CN-)6 at 0.025 to 0.1 mg/ml incubated for 20 mins by spectrophotometric analysis relative to trolox. The class given is functional. More on the design: scale not given: the % may be the effect or the level left.
The nature of data set [19]: Antioxidant activity assessed as ferric ion reducing activity using Fe3+(CN-)6 at 0.025 to 0.1 mg/ml incubated for 20 mins by spectrophotometric analysis relative to BHT. The class given is functional.

The source made the active and inactive calls. The rule behind the calls is not given here.

Take `CSc1nc2c(c(=O)n(C)c(=O)n2C)n1C`: the Activity in [1] was under 10%; in the data set with Erythrocyte [3], “Non-Toxic”; in [4] it was “Non-Toxic”; with Erythrocyte [5], 10%. For the same compound, the result in data set [2] was inactive. Also, the hemolysis at 1 h, 0.1 mg/ml in [6] lay in the range of 0 to 5%.

Regarding `Cn1c(=O)c2c(ncn2C)n(C)c1=O` [CAFFEINE], the Activity in data set [1] is under 10%; in the data set on Erythrocyte [3] it was “Non-Toxic”; in data set [4], “Non-Toxic”; in the data set with Erythrocyte [5] it was 10%. Moreover, the result in [2] was inactive. Besides, in data set [6], the hemolysis at 1 h, 0.1 mg/ml fell in the range of 0 to 5%.

With `Cn1c(=S)c2c(ncn2C)n(C)c1=S`, the Activity was under 10% in data set [1], “Non-Toxic” in the data set with Erythrocyte [3] and “Non-Toxic” in [4]. Moreover, in data set [2], the outcome was inactive. Moreover, in the data set on Erythrocyte [5], the result was Active. Moreover, in data set [6], the hemolysis at 1 h, 0.1 mg/ml lay in the range of 0 to 5%.

Regarding `Cn1c(=O)c2c(nc(SC(=S)N3CCCC3)n2C)n(C)c1=O`, the Activity result in data set [7] was “Dose-dependent effect”; in data set [8] it was 67%; in data set [9] it was “Dose-dependent effect”; in data set [10], 65%; in the data set on Erythrocyte [3], “Non-Toxic”; in [4], “Non-Toxic”. Moreover, the outcome (in data set [11]; in the data set on Erythrocyte [5]) was Active. Also, the outcome in [2] was inactive. Besides, the hemolysis at 1 h, 0.1 mg/ml in data set [6] is 0 to 5%.

As to `CCCSc1nc2c(c(=O)n(C)c(=O)n2C)n1C`, the Activity in [1] was under 10%; in the data set on Erythrocyte [3] it was “Non-Toxic”; in data set [4], “Non-Toxic”. In addition, the result (in data set [2]; with Erythrocyte [5]) was inactive. Also, the hemolysis at 1 h, 0.1 mg/ml in [6] was in the range of 0 to 5%.

With `Cn1c(=S)c2c(ncn2C)n(C)c1=O`, the Activity was under 10% in data set [1], “Non-Toxic” in the data set with Erythrocyte [3] and “Non-Toxic” in data set [4]. For the same compound, the outcome in [2] was inactive. The outcome in the data set with Erythrocyte [5] was Active. Also, the hemolysis at 1 h, 0.1 mg/ml in [6] lay within 0 to 5%.

`Cc1cc(C(C)(C)C)c(O)c(C(C)(C)C)c1`: the result in data set [8] and in [9] was Active.

With `Cn1c(=O)c2c(nc(SC(C)(C)C)n2C)n(C)c1=O`, the figures for the Activity (in [1]; in the data set with Erythrocyte [3]; in [4]) were under 10%, “Non-Toxic” and “Non-Toxic”, respectively. Besides, the result (in data set [2]; with Erythrocyte [5]) was inactive. For the same compound, the hemolysis at 1 h, 0.1 mg/ml in data set [6] lay within 0 to 5%.

In the case of `Cn1c(=O)c2c(nc(Sc3ccccc3)n2C)n(C)c1=O`, the Activity entry in the data set on Erythrocyte [12] is “Toxic”; in [1], under 10%; in data set [4] it was “Toxic”; in data set [14], “Toxic”; in data set [16], 0.488%. The result (in data set [2]; in the data set on Erythrocyte [5]) was inactive. In addition, in [13], the hemolysis at 1 h, 0.025 mg/ml was under 5%. Moreover, in data set [15], the hemolysis at 1 h, 0.05 mg/ml was determined as 26.9%. Also, the hemolysis at 1 h, 0.1 mg/ml in [6] is 57.2%.

On to `Cc1c(C)c2c(c(C)c1O)CCC(C)(C(=O)O)O2` (centres undefined), for which the result in the data set on Erythrocyte [5] was Active.

As to `CCSc1nc2c(c(=O)n(C)c(=O)n2C)n1C`, the Activity in [1] is under 10%; in the data set on Erythrocyte [3] it was “Non-Toxic”; in data set [4], “Non-Toxic”; in the data set with Erythrocyte [5], 10%. Moreover, in [2], the outcome was inactive. In addition, the hemolysis at 1 h, 0.1 mg/ml in data set [6] is 0 to 5%.

On to `CC(C)Sc1nc2c(c(=O)n(C)c(=O)n2C)n1C`, for which the Activity in data set [8] was 34%; in data set [18], 38%; in the data set with Erythrocyte [3] it was “Non-Toxic”; in data set [4], “Non-Toxic”; in the data set on Erythrocyte [5], 10%. For the same compound, the outcome in data set [17] and in data set [19] was Active. The result in data set [2] was inactive. The hemolysis at 1 h, 0.1 mg/ml in data set [6] lay in the range of 0 to 5%.

For the origin of these results see ChEMBL document CHEMBL4428045, “Antioxidant properties of thio-caffeine derivatives: Identification of the newly synthesized 8-[(pyrrolidin-1-ylcarbonothioyl)sulfanyl]caffeine as antioxidant and highly potent cytoprotective agent” (Bioorg Med Chem Lett, 2016).
